# Screening results deposited in PubChem BioAssay by several laboratories.
# SENP6 block – SENP6 protease inhibitors, primary screen, biochemical, luminescence, uHTS | Sentrin-specific protease 6 (Homo sapiens), Q9GZR1 | Recombinant SENP6 catalytic domain, aminoluciferin luminescence | inhibition, % at 10 µM | actives 1.8% (n = 330,000) | AID 2599, 2010;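 active = inhibition above about 50% at the single tested dose, limit read from the data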;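 note: plate controls were DMSO wells with enzyme for no effect and DMSO wells lacking enzyme for full effect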
# UCH37 DUB inh – inhibitors of human UCH37 deubiquitinase, primary screen, biochemical, Ub-AMC cleavage, fluorescence; Ubiquitin carboxyl-terminal hydrolase isozyme L5 (Homo sapiens), Q9Y5K5; purified proteasome/UCH37; inhibition, % (concentration not given with the values); actives 0.33% (n = 330,000); AID 588478, 2011;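 active = mean inhibition over replicate wells above about 20%, limit read from the data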;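 note: 0% = compound-free wells with enzyme and 100% = wells lacking proteasome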
# Target sequence (Q9Y5K5 whole entry, looked up): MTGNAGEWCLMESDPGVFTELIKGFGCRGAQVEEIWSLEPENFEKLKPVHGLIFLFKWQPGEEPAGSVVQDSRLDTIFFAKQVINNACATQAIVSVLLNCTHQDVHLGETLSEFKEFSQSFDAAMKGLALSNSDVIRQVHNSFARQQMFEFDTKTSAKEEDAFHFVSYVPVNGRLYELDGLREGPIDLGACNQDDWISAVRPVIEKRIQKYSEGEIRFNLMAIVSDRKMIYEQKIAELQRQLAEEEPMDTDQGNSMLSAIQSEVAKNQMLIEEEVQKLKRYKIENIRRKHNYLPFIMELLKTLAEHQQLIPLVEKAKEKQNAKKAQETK
#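 Material: Human UCH37 enzyme supplied as purified proteasome complex | Schedule: 30 min preincubation with enzyme, 25 min cleavage at room temperature | Detection: AMC fluorescence 355/460 nm | Measure: % inhibition of Ub-AMC cleavage fluorescence | Controls: Wells without proteasome as full block, compound-free enzyme plus substrate as uninhibited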
# SENP1 FRET inh – human SENP1 catalytic domain inhibitors, primary screen, biochemical, FRET, uHTS; AID 624204, 2012; actives 0.21% (n = 360,000); inhibition, % at 10 µM; Sentrin-specific protease 1 (Homo sapiens), Q9P0U3; recombinant SENP1 catalytic domain, CyPet-SUMO1-YPet FRET cleavage;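 active = inhibition at least 30% at 10 µM, raw YFP signal under a set limit, fluorescence ratio 0.5 to 1.5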;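 note: 0% = enzyme with DMSO and 100% = no enzyme wells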
#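 Test system: recombinant human SENP1 catalytic domain, His6-tagged / Medium: pH 8 Tris buffer with EDTA, NaCl, BME, BSA, NP40, catalase / Also added: SUMO1 FRET substrate flanked by Cypet and Ypet, 25 nM / Times: 50 min reaction at room temperature / Signal: FRET, CFP and YFP emission / Control set: no-enzyme low control and enzyme-plus-DMSO high control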
# SENP7 block – SENP7 protease inhibitors, primary screen, biochemical, luminescence, uHTS | recombinant SENP7, Z-RLRGG-aminoluciferin luminescence, 40 min | Sentrin-specific protease 7 (Homo sapiens), Q9BQF6 | actives 1.5% (n = 330,000) | AID 434973, 2010 | inhibition, % at 5 µM;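 active = inhibition above about 50% at the single test dose, limit read from the data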;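 note: plate controls were DMSO with enzyme for no effect and no enzyme buffer wells for full effect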
# SENP8 block-1 – human SENP8 protease inhibitors, primary screen, biochemical, fluorescence, Nedd8 protein substrate, uHTS. Sentrin-specific protease 8 (Homo sapiens), Q96LD8. recombinant SENP8. inhibition, % at 20 µM. actives 0.64% (n = 360,000). AID 602440, 2012; in the data active = inhibition mostly above about 40%, no sharp cut-off; inactive = mostly below about 27%
# Target sequence (Q96LD8 whole entry, looked up): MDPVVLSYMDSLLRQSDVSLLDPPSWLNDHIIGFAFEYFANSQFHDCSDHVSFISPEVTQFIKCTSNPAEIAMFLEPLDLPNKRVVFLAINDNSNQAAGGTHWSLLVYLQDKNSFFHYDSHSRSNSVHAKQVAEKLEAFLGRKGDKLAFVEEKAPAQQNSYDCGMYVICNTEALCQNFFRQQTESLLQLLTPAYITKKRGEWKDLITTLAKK
# SENP8 block-2 – SENP8 protease inhibitors, primary screen, biochemical, luminescence; Sentrin-specific protease 8 (Homo sapiens), Q96LD8; purified SENP8, Z-RLRGG-aminoluciferin cleavage; inhibition, % at 10 µM; actives 1.2% (n = 330,000); in the data active = inhibition above about 50%
# SENP8 confirm – SENP8 protease inhibitors, retest, confirmation, biochemical, luminescence, single concentration. shares compounds with SENP7 block. Recombinant SENP8, Z-RLRGG-aminoluciferin luminescence, 60 min. inhibition, % at 12.5 µM. actives 40% (n = 6,200);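 active = mean inhibition across replicates above about 50%, limit read from the data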
# SENP6 conf – SENP6 protease inhibitors, confirmation, biochemical, luminescence, single concentration; shares compounds with SENP7 block; AID 488915, 2010; actives 58% (n = 6,200); inhibition, % at 12.5 µM; recombinant SENP6, Z-RLRGG-aminoluciferin luminescence
# SENP7 conf – SENP7 protease inhibitors, retest, confirmation, biochemical, luminescence, single concentration | inhibition, % at 12.5 µM | actives 69% (n = 6,200) | shares compounds with SENP7 block | recombinant SENP7, Z-RLRGG-aminoluciferin luminescence, 40 min
# Casp3 select – caspase-3 protease inhibitors, confirmation, selectivity assay for SENP inhibitor project, biochemical, single concentration; shares compounds with SENP7 block; purified caspase-3, Z-DEVD-aminoluciferin luminescence, 60 min; inhibition, % at 12.5 µM; actives 60% (n = 6,200);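 active = mean inhibition above about 50%, limit read from the data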;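 note: plate controls were enzyme with DMSO for no effect and wells without caspase-3 for full effect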
# Luc interf – interferes with luciferase luminescence in SENP counter-screen; shares compounds with SENP7 block; Pre-incubated SENP8/Z-RLRGG-aminoluciferin, luciferase luminescence interference; inhibition, % at 12.5 µM; actives 39% (n = 6,200);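 active = mean inhibition above about 50% when retested at one dose, limit read from the data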;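 note: plate controls were DMSO wells with completed reaction for no effect and substrate without enzyme for full effect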
# An asterisk follows results filed as active; i = inactive; · = not tested or not shown. Compounds with a hit are over-represented: about 2.6% of the library has one in this group of screens.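 Rule for the calls, unless noted: active = mean inhibition above about 50% in the one-dose retest (limit read from the data); inactive = the rest.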
SMILES,SENP6 block,UCH37 DUB inh,SENP1 FRET inh,SENP7 block,SENP8 block-1,SENP8 block-2,SENP8 confirm,SENP6 conf,SENP7 conf,Casp3 select,Luc interf
Cn1c(CNc2ccc(Cl)cc2)nc2ccccc21,1,2,4,-7,18,0,·,·,·,·,·
CCN(CC)c1ccc(/C=N/NC(=O)c2ccccn2)cc1,1,·,-32,28,-241,11,·,·,·,·,·
Cn1cccc1/C=N/NC(=O)c1cc2ccccc2cc1O,59*,·,12,48,-207,49,56*,54*,84*,68*,2
Cc1c(C(=O)NN=Cc2ccc(-c3ccccc3[N+](=O)[O-])o2)sc(N)c1C#N,·,4,·,·,·,·,·,·,·,·,·
O=C(Nc1ccc2c(c1)OCO2)c1noc2c1CCCC2,88*,0,-1,81*,6,78*,85*,86*,98*,91*,14
COc1cc(/C=C(/C#N)c2nc3ccccc3c(=O)[nH]2)ccc1O,94*,5,-28,87*,-16,84*,13,22,24,62*,11
COc1cc(OC)cc(C(=O)Nc2ccc(-n3cnnn3)c(C)c2)c1,94*,8,1,1,12,92*,69*,92*,101*,95*,92*
COc1ccc2c(c1)CCc1c(C(=O)NCC(C)C)noc1-2,71*,0,1,51*,14,29,25,44,81*,57*,18
CC(=O)Nc1ccc(/C=C2/Sc3ccccc3C2=O)cc1,66*,2,-23,94*,-100,62*,21,21,34,34,14
c1ccc(C2=NN(c3ccccc3)CC2)cc1,6,-268,-133,59*,-450,57*,13,24,32,40,37
Cc1ccc(C(=O)O/N=C(\N)Cc2cccs2)c(Cl)c1,87*,4,1,85*,0,70*,84*,83*,95*,86*,84*
CN1CCN(/N=C/c2ccc(-c3ccccc3)cc2)CC1,22,·,4,83*,2,79*,82*,86*,98*,90*,50*
CC(C)(C)C(=O)ON=C(N)Cc1ccc(-c2csnn2)cc1,·,4,·,·,·,·,·,·,·,·,·
O=C(OCc1csc(-c2ccccc2)n1)c1cccs1,95*,7,0,96*,20,92*,97*,97*,101*,91*,90*
COc1ccc(C(c2nnnn2CCc2ccccc2)N2CCN(C3CCCC3)CC2)cc1 (centres undefined),-6,2,3,0,21,2,·,·,·,·,·
Cc1ccc(C(=O)Nc2cc3ccccc3oc2=O)cc1,91*,-249,3,98*,-304,89*,33,33,18,56*,6
CC(C)(C)c1ccc(C(=O)Nc2ccccc2Cl)cc1,80*,2,2,76*,11,70*,1,76*,94*,60*,61*
Nc1c(SCCC(=O)O)ccc2c1C(=O)c1ccccc1C2=O,89*,12,25,45,31,84*,93*,93*,98*,94*,92*
CC(=O)Nc1ccc(S(=O)(=O)NC2=C(N3CCN(c4ccc(F)cc4)CC3)C(=O)c3ccccc3C2=O)cc1,63*,10,-1,44,78*,29,31,56*,19,53*,-1
Cc1ccc(O)c(-c2cc(-c3cccc(F)c3)n[nH]2)c1,-10,1,-2,16,4,5,·,·,·,·,·
COc1ccc(NC(=O)c2cc3ccc(O)cc3oc2=NO)cc1,·,5,·,·,·,·,·,·,·,·,·
O=C(N/N=C/C(Br)=C\c1ccccc1)c1cccs1,63*,·,0,30,9,52*,18,49,77*,30,7
CC(=NNc1ccc(C#N)cc1[N+](=O)[O-])c1ccc(C)o1,·,7,·,·,·,·,·,·,·,·,·
O=C(O)COc1ccccc1C=NNC(=O)Cc1csc(Nc2cccc(C(F)(F)F)c2)n1,·,5,·,·,·,·,·,·,·,·,·
O=C(Cc1ccccc1)NNC(=O)Nc1ccc(Cl)c(Cl)c1,-9,0,0,3,4,2,·,·,·,·,·
SMILES,SENP6 block,UCH37 DUB inh,SENP1 FRET inh,SENP7 block,SENP8 block-1,SENP8 block-2,SENP8 confirm,SENP6 conf,SENP7 conf,Casp3 select,Luc interf
N#C/C(=C/c1cccs1)c1nc2ccccc2[nH]1,48,-21,-59,57*,-68,30,44,48,84*,58*,22
COc1ccc(/C=N/NC(=O)c2[nH]ncc2Br)c(OC)c1,82*,·,4,87*,-28,75*,80*,81*,97*,93*,9
CCOc1ccc(NC(=S)Nc2ccc(OC(F)(F)F)cc2)cc1,16,5,1,7,18,-2,·,·,·,·,·
Cc1c(C(=O)O)cccc1-c1ccc(/C=C2\SC(=O)NC2=O)o1,98*,12,-76,91*,-149,98*,99*,100*,103*,97*,97*
CCOc1ccc(Nc2ccc([N+](=O)[O-])c3nonc23)cc1,71*,6,7,37,39,65*,64*,60*,84*,61*,65*
Cc1ccc(C(=O)NN=Cc2cccnc2)s1,·,1,·,·,·,·,·,·,·,·,·
CC(=O)/C(N=Nc1ccc(SC(F)F)cc1)=C(\C)O,66*,8,1,48,24,45,46,64*,60*,62*,39
O=c1oc2ccccc2cc1-c1ccc(O)cc1O,-15,-12,1,8,-243,-1,·,·,·,·,·
Nc1ccccc1N=Nc1ccccc1N,86*,0,13,85*,-88,77*,85*,83*,96*,73*,64*
